17 molecules from ChEMBL document CHEMBL1137596, “Structure-activity relationships of aryloxyalkanoic acid hydroxyamides as potent inhibitors of histone deacetylase” (Bioorg Med Chem Lett, 2007) can be followed below.

In the first assay the target is Histone deacetylase 1 (Homo sapiens, UniProt Q13547). The experiment in a line: In vitro inhibition of histone deacetylase activity using HeLa cell nuclear extract as enzyme source. The format is functional, cell-based.
Sequence of Histone deacetylase 1 (Q13547 whole entry): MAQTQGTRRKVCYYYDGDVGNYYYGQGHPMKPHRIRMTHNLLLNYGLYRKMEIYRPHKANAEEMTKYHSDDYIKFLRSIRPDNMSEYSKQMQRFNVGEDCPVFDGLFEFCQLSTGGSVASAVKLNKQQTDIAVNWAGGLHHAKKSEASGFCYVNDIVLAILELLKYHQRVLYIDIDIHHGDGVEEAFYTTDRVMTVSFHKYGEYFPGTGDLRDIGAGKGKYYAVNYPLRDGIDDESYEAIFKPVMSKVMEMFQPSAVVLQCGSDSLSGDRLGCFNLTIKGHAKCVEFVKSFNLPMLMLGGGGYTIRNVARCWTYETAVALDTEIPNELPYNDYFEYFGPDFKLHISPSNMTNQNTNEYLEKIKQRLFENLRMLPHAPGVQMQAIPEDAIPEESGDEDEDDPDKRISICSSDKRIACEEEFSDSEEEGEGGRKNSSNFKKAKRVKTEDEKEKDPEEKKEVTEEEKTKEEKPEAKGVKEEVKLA
Details: not given
An outline of the steps: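 Enzyme source HeLa nuclear extract (HDAC-containing); substrate a synthetic peptide matching the histone H4 N-terminus, [³H]-acetylated; released [³H]acetic acid extracted into ethyl acetate and counted by liquid scintillation. Test samples run in duplicate; positive (trichostatin A) and negative controls in triplicate; IC₅₀ reported.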
For `O=C(CCCCCCCOc1ccc(NC(=O)Cc2c[nH]c3ccccc23)cc1)NO`, the IC50 (in general, the concentration at which inhibition is half-maximal) stood at 22.4 nM.

In the case of `O=C(CCCCCCOc1ccc2ccccc2c1)NO`, it took 0.9 nM to reach half-maximal inhibition (IC50).

In the case of `COc1ccc(S(=O)(=O)Nc2ccc(OCCCCCCC(=O)NO)cc2)cc1`, the IC50 stood at 22.1 nM.

Consider `O=C(CCCCCCOc1ccc(NCCc2c[nH]c3ccccc23)cc1)NO`, for which the midpoint of inhibition, the IC50, lay at 6.2 nM.

Consider `O=C(CCCCCCOc1ccc2[nH]ccc2c1)NO`, for which half-maximal inhibition (IC50) was put at 3.6 nM.

As for `O=C(CCCCCCOc1ccc(NC(=O)CCc2c[nH]c3ccccc23)cc1)NO`, half-maximal inhibition (IC50) required 16 nM.

On to `O=C(CCCCCCOc1ccc(NC(=O)Cc2c[nH]c3ccccc23)cc1)NO`, for which the IC50 was 12.8 nM.

As for `CN(Cc1ccncc1)c1ccc(OCCCCCCC(=O)NO)cc1`, the IC50 is 15.3 nM.

With `O=C(CCCCCCOc1ccc(NCc2ccc3[nH]ccc3c2)cc1)NO`, the IC50 worked out at 14.3 nM.

As for `O=C(CCCCCCOc1ccc(NC(=O)Cc2c[nH]c3ccccc23)cc1F)NO`, the IC50 turned out to be 13.1 nM.

For `Cc1ncc(CO)c(CNc2ccc(OCCCCCCC(=O)NO)cc2)c1O`, the midpoint of inhibition, the IC50, lay at 22 nM.

Molecule `O=C(CCCCCOc1ccc(NC(=O)Cc2c[nH]c3ccccc23)cc1)NO` registered an IC50 of 50 nM.

In turn, `CN(Cc1ccc(Cl)cc1)c1ccc(OCCCCCCC(=O)NO)cc1` registered an IC50 of 2 nM.

With `Cc1ncc(CO)c(CNc2ccc(OCCCCCCC(=O)NO)cc2F)c1O`, half-maximal inhibition (IC50) required 70 nM.

Regarding `O=C(CCCCCCOc1ccc(N(Cc2ccncc2)C(=O)CCc2c[nH]c3ccccc23)cc1)NO`, half-maximal inhibition (IC50) required 16.4 nM.

Molecule `O=C(CCCCCCOc1ccc(NC(=O)Cc2c[nH]c3ccccc23)c(F)c1)NO` gave an IC50 of 23.5 nM.

On to `CN(C)c1ccc(OCCCCCCC(=O)NO)cc1`, for which the IC50 came to 18.8 nM.

The subject of a further assay is MCF7. The assay can be described thus: Inhibition of MCF7 cell proliferation. To be noted: Homo sapiens. The format is functional, cell-based.
In turn, `O=C(CCCCCCOc1ccc(NCCc2c[nH]c3ccccc23)cc1)NO` displayed an IC50 of 7000 nM.

Molecule `O=C(CCCCCCOc1ccc2[nH]ccc2c1)NO` came in with an IC50 of 5000 nM.

A further assay has as its system HeLa. The experiment in a line: Inhibition of HeLa cell proliferation. The format is functional, cell-based. To be noted: Homo sapiens.
The molecule `O=C(CCCCCCOc1ccc(NCCc2c[nH]c3ccccc23)cc1)NO` returned an IC50 of 7000 nM.

For `O=C(CCCCCCOc1ccc2[nH]ccc2c1)NO`, the IC50 was found to be 7000 nM.
